Source: ChEMBL document CHEMBL4414651, “Discovery and Optimization of Salicylic Acid-Derived Sulfonamide Inhibitors of the WD Repeat-Containing Protein 5-MYC Protein-Protein Interaction” (J Med Chem, 2019)
pKd: −log10 of the molar value. The source made the active and inactive calls. The rule behind the calls is not given here.

Columns and labels:
[1] = molecular target: T1, WD repeat-containing protein 5 (Homo sapiens, UniProt P61964)
[2] = molecular target: T1, WD repeat-containing protein 5; assay: Binding affinity to N-terminal FLAG-tagged human full-length WDR5 expressed in HEK293T cells harboring human C-terminal HA-tagged c-MYC assessed as disruption of WDR5-c-MYC protein-protein interaction at 50 uM by SDS-PAGE based immunoblot assay; assay type: cell-based
[3] = Protein binding in plasma (unknown origin) assessed as unbound fraction; assay type: ADME, cell-free
[4] = Apparent permeability from apical to basolateral side in MDCK cells; assay type: ADME, cell-based, Canis lupus familiaris; details: dog
[5] = Solubility of the compound; assay type: physicochemical
How it was run: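 Kinetic solubility, measured by an outside contract lab using a standard commercial assay format.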

Homo sapiens = species on record: Homo sapiens; assay: Inhibition of human MLL1/WDR5/RBBP5/ASH2L/DPY30 complex assessed as reduction in histone methyl-transferase activity using H3-peptide as substrate
[6] = molecular target: T1, WD repeat-containing protein 5; assay: Binding affinity to N-terminal FLAG-tagged human full-length WDR5 expressed in HEK293T cells harboring human C-terminal HA-tagged c-MYC assessed as disruption of WDR5-RBBP5 protein-protein interaction at 50 uM by SDS-PAGE based immunoblot assay; assay type: cell-based
How it was run: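 HEK293 cells expressing FLAG-WDR5 and c-MYC-HA were kept in DMEM with 10% FBS, hygromycin B 50 μg/mL and puromycin 100 ng/mL. Lysates in Tris pH 8.0/NaCl/EDTA/1% Triton buffer were treated with compound at 50 μM or 6.25–50 μM. α-FLAG magnetic M2 beads, 2 h at 4 °C, then SDS-PAGE and α-RBBP5 immunoblot. Quantified against vehicle; at least two independent repeats.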

[7] = molecular target: T1, WD repeat-containing protein 5; assay: Binding affinity to N-terminal FLAG-tagged human full-length WDR5 […] assessed as change in melting temperature at 10 uM by differential scanning fluorimetry
How it was run: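 Thermal shift (differential scanning fluorimetry) on WDR5, with compounds at 10 μM. Samples were run in triplicate, and ΔTm is the average melting-temperature shift read by fluorescence.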

Row | Structure (SMILES) | pKd [1] | also measured
1 | CNC(=O)c1cc(C2(C#N)CCC2)cc(NS(=O)(=O)c2cc(Br)ccc2OC)c1O | 6.04 | Activity [2]: Active
2 | CCOc1ccc(S(=O)(=O)Nc2ccccc2C(=O)O)c(C)c1C | < 3.90 | 
3 | CNC(=O)c1cc(NS(=O)(=O)c2cc(Br)ccc2O)cc(S(F)(F)(F)(F)F)c1 | 6.07 | 
4 | CS(=O)(=O)c1cc(Cl)cc(NS(=O)(=O)c2cc(Br)ccc2O)c1 | 5.73 | Fu [3]: 0.004%; Papp [4]: 4.79 ×10⁻⁶ cm/s; solubility [5]: > 100 µM
5 | CS(=O)(=O)c1cc(S(F)(F)(F)(F)F)cc(NS(=O)(=O)c2cc(Br)ccc2O)c1O | 6.78 | 
6 | O=C(O)c1cc(NS(=O)(=O)c2cc(Br)ccc2O)cc(OC(F)(F)F)c1 | 6.71 | 
7 | CNC(=O)c1c(O)c(NS(=O)(=O)c2cc(Br)cc(Cl)c2O)cc(C2CC2)c1F | 6.62 | inhibition (Homo sapiens): Active; Activity [2]: Active; Activity [6]: Active
8 | N#CC1(c2cc(NS(=O)(=O)c3cc(Br)ccc3O)c(O)c(C(=O)O)c2)CCCCC1 | 6.71 | 
9 | CS(=O)(=O)c1cc(NS(=O)(=O)c2cc(Br)ccc2O)cc(S(F)(F)(F)(F)F)c1 | 6.29 | Fu [3]: 0.002%; Papp [4]: 16.1 ×10⁻⁶ cm/s; solubility [5]: > 100 µM
10 | CS(=O)(=O)c1cc(Cl)cc(NS(=O)(=O)c2cc(Br)ccc2O)c1O | 5.97 | inhibition (Homo sapiens): Active
11 | COc1ccc(I)cc1S(=O)(=O)Nc1cc(Cl)ccc1O | 5.08 | 
12 | O=C(O)c1cc(C2CC2)cc(NS(=O)(=O)c2cc(Br)cc(Cl)c2O)c1O | 6.68 | 
13 | CS(=O)(=O)c1cc(Cl)cc(NS(=O)(=O)c2cc(Br)cc(Cl)c2O)c1 | 6.66 | Fu [3]: 0.0007%; Papp [4]: 3.89 ×10⁻⁶ cm/s; solubility [5]: > 100 µM
14 | CS(=O)(=O)c1cc(Cl)cc(NS(=O)(=O)c2cc(Br)cc3cccnc23)c1O | 6.41 | Activity [2]: Active
15 | O=C(O)c1cc(Cl)cc(NS(=O)(=O)c2cc(Br)ccc2O)c1 | 5.54 | 
16 | COc1ccc(Br)cc1S(=O)(=O)Nc1cc(Cl)cc(C(=O)O)c1O | 6.37 | 
17 | O=S(=O)(Nc1cc(C2CC2)ccc1O)c1cc(Br)ccc1O | 6.09 | 
18 | O=C(O)c1c(O)c(NS(=O)(=O)c2cc(Br)ccc2O)cc(C2CC2)c1F | 6.91 | Fu [3]: < 0.0008%; inhibition (Homo sapiens): Active; Papp [4]: 0.61 ×10⁻⁶ cm/s; solubility [5]: > 100 µM
19 | N#CC1(c2cc(NS(=O)(=O)c3cc(Br)cc4cccnc34)c(O)c(C(=O)O)c2)CCC1 | 6.98 | 
20 | CNC(=O)c1cc(C2(C#N)CCC2)cc(NS(=O)(=O)c2cc(Br)cc3cccnc23)c1O | 6.08 | Activity [2]: Active

Row | Structure (SMILES) | pKd [1] | also measured
21 | O=S(=O)(Nc1cc(S(F)(F)(F)(F)F)ccc1O)c1cc(Br)ccc1O | 6.96 | inhibition (Homo sapiens): Active; Papp [4]: 14.7 ×10⁻⁶ cm/s; solubility [5]: > 100 µM
22 | COc1ccc(Br)cc1S(=O)(=O)Nc1cc(C(C)(C)C)ccc1O | 5.42 | 
23 | CNC(=O)c1cc(C2(C#N)CCCCC2)cc(NS(=O)(=O)c2cc(Br)cc(Cl)c2O)c1O | 6.44 | Activity [2]: Active; Activity [6]: Active
24 | O=C(O)c1c(O)c(NS(=O)(=O)c2cc(Br)cc(Cl)c2O)cc(C2CC2)c1F | 7.30 | inhibition (Homo sapiens): Active; Activity [2]: Active; Activity [6]: Active
25 | CNC(=O)c1cc(Cl)cc(NS(=O)(=O)c2cc(Br)cc(Cl)c2O)c1O | 6.53 | 
26 | COc1ccc(Br)cc1S(=O)(=O)Nc1cc(Cl)ccc1O |  | inhibition (Homo sapiens): Active
27 | COc1ccc(Cl)cc1S(=O)(=O)Nc1cc(Cl)ccc1O | 5.08 | 
28 | O=C(O)c1cc(S(F)(F)(F)(F)F)cc(NS(=O)(=O)c2cc(Br)cc3cccnc23)c1O | 7.33 | 
29 | CNC(=O)c1cc(S(F)(F)(F)(F)F)cc(NS(=O)(=O)c2cc(Br)ccc2O)c1O | 6.69 | 
30 | CNC(=O)c1cc(S(F)(F)(F)(F)F)cc(NS(=O)(=O)c2cc(Br)cc(Cl)c2O)c1O | 6.72 | Activity [2]: Active
31 | CS(=O)(=O)c1cc(S(F)(F)(F)(F)F)cc(NS(=O)(=O)c2cc(Br)cc(Cl)c2O)c1O | 7.35 | Fu [3]: < 0.0003%; Papp [4]: 18.6 ×10⁻⁶ cm/s; solubility [5]: > 100 µM
32 | COc1ccc(Br)cc1S(=O)(=O)Nc1ccc(Cl)cc1O | 4.56 | 
33 | O=C(O)c1cc(Cl)cc(NS(=O)(=O)c2cc(Br)ccc2O)c1O | 6.65 | ΔTm [7]: 4.05 °C
34 | COc1ccc(Br)cc1S(=O)(=O)Nc1ccccc1O | < 4.40 | 
35 | O=S(=O)(Nc1cc(Cl)ccc1O)c1cc(Br)ccc1O | 5.90 | Fu [3]: < 0.0026%; Papp [4]: 36.4 ×10⁻⁶ cm/s; solubility [5]: > 100 µM
36 | CNC(=O)c1cc(NS(=O)(=O)c2cc(Br)ccc2O)cc(C2(C#N)CCC2)c1 | 5.97 | 
37 | N#CC1(c2ccc(O)c(NS(=O)(=O)c3cc(Br)ccc3O)c2)CCCCC1 | 6.64 | 
38 | COc1ccccc1S(=O)(=O)Nc1cc(Cl)ccc1O | < 4.40 | 
39 | CS(=O)(=O)c1cc(NS(=O)(=O)c2cc(Br)cc(Cl)c2O)cc(C2(C#N)CCC2)c1 | 6.67 | 
40 | O=C(O)c1cc(OC(F)(F)F)cc(NS(=O)(=O)c2cc(Br)ccc2O)c1O | 6.86 | 

Row | Structure (SMILES) | pKd [1] | also measured
41 | CNC(=O)c1cc(S(F)(F)(F)(F)F)cc(NS(=O)(=O)c2cc(Br)cc3cccnc23)c1O | 6.91 | 
42 | CS(=O)(=O)c1cc(C2(C#N)CCC2)cc(NS(=O)(=O)c2cc(Br)cc3cccnc23)c1O | 6.57 | 
43 | CNC(=O)c1cc(NS(=O)(=O)c2cc(Br)cc(Cl)c2O)cc(C2(C#N)CCC2)c1 | 6.89 | 
44 | N#CC1(c2ccc(O)c(NS(=O)(=O)c3cc(Br)ccc3O)c2)CCCC1 | 6.21 | 
45 | CCOc1cc(S(=O)(=O)Nc2ccccc2C(=O)O)ccc1F | 4.15 | 
46 | N#CC1(c2cc(NS(=O)(=O)c3ccc(Br)cc3O)c(O)c(C(=O)O)c2)CCC1 |  | ΔTm [7]: 0.42 °C
47 | O=C(O)c1cc(S(F)(F)(F)(F)F)cc(NS(=O)(=O)c2cc(Br)cc(Cl)c2O)c1O | 7.51 | ΔTm [7]: 8.42 °C
48 | CS(=O)(=O)c1cc(C2(C#N)CCC2)cc(NS(=O)(=O)c2cc(Br)ccc2O)c1O | 6.46 | 
49 | COc1ccc(Br)cc1S(=O)(=O)Nc1cc(-c2ccccc2)ccc1O | 4.43 | 
50 | O=S(=O)(Nc1cc(OC(F)(F)F)ccc1O)c1cc(Br)ccc1O | 6.26 | 
51 | O=C(O)c1cc(NS(=O)(=O)c2cc(Br)ccc2O)cc(S(F)(F)(F)(F)F)c1 | 7.19 | 
52 | CS(=O)(=O)c1cc(C2(C#N)CCC2)cc(NS(=O)(=O)c2cc(Br)cc(Cl)c2O)c1O | 6.96 | 
53 | O=C(O)c1cc(Cl)cc(NS(=O)(=O)c2cc(Br)cc(Cl)c2O)c1O | 6.79 | ΔTm [7]: 4.05 °C
54 | CS(=O)(=O)c1cc(Cl)cc(NS(=O)(=O)c2cc(Br)cc(Cl)c2O)c1O | 6.91 | inhibition (Homo sapiens): Active; Activity [2]: Active
55 | CNC(=O)c1cc(C2(C#N)CCC2)cc(NS(=O)(=O)c2cc(Br)ccc2O)c1O | 6.25 | Fu [3]: < 0.0006%; inhibition (Homo sapiens): Active; Activity [2]: Active; Papp [4]: 45.2 ×10⁻⁶ cm/s; Activity [6]: Active; solubility [5]: > 100 µM
56 | O=S(=O)(Nc1cc(Cl)ccc1O)c1cccc(Br)c1 | 4.44 | 
57 | COc1ccc(Br)cc1S(=O)(=O)Nc1cc(Cl)cc(S(C)(=O)=O)c1O | 6.52 | Activity [2]: Active
58 | CS(=O)(=O)c1cc(NS(=O)(=O)c2cc(Br)cc(Cl)c2O)cc(S(F)(F)(F)(F)F)c1 | 7.03 | Activity [2]: Active
59 | O=S(=O)(Nc1cc(C2(C(F)(F)F)CC2)ccc1O)c1cc(Br)ccc1O | 6.26 | 
